Assay [1] has as its system Xanthomonas vesicatoria. Description: Antibacterial activity against Xanthomonas vesicatoria ATCC 11633 by modified broth dilution method. In kind it is functional. In outline: (§1)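 MIC read in 96-well plates by a modified broth dilution test; streptomycin sulfate as positive control.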
Assay [2] concerns Staphylococcus haemolyticus. Description: Antibacterial activity against Staphylococcus haemolyticus ATCC 29970 by modified broth dilution method. In kind it is functional. In outline: as §1
Assay [3] relates to A549. Kind of assay: Cytotoxicity against human A549 cells by MTT assay. In kind it is functional, cell-based.
The test system of assay [4] is A2780. Description: Cytotoxicity against human A2780 cells by MTT assay.
Assay [5] concerns Ralstonia solanacearum. Description: Antibacterial activity against Ralstonia solanacearum ATCC 11696 by modified broth dilution method. The format is functional.
Assay [6] can be described thus: Cytotoxicity against human BGC823 cells by MTT assay. As to conditions: BGC-823.
Assay [7] in a line: Cytotoxicity against human HCT8 cells by MTT assay. As to conditions: HCT-8.
The subject of assay [8] is Pseudomonas. Description: Antibacterial activity against Pseudomonas lachrymans ATCC 11921 by modified broth dilution method. The format is functional. In outline:
as §1

For assay [9], the system named is Bacillus subtilis. Kind of assay: Antibacterial activity against Bacillus subtilis ATCC 11562 by modified broth dilution method. In kind it is functional. Put shortly: as §1
Assay [10] relates to Agrobacterium tumefaciens. Kind of assay: Antibacterial activity against Agrobacterium tumefaciens No.8 ATCC 11158 by modified broth dilution method. In kind it is functional. In outline: as §1
In assay [11] the test system is Pyricularia oryzae. Kind of assay: Antifungal activity against Magnaporthe oryzae assessed as inhibition of spore germination incubated for 8 hrs. The format is functional, organism-based.
Assay [12] in a line: Cytotoxicity against human Bel7402 cells by MTT assay. As to conditions: Bel-7402.

Consider `O=C1CC[C@@H](O)[C@@]23O[C@@]12C1(Oc2cccc4cccc(c24)O1)[C@H](O)[C@@H](O)[C@@H]3O`, for which the MIC in assay [1], in assay [2], in [5], in assay [8], in assay [9] and in [10] was greater than 250 µg/mL throughout. Moreover, the IC50 in assay [3] was greater than 10 µM; in [4], greater than 10 µM; in [6], greater than 10 µM; in [7], greater than 10 µM; in assay [11], greater than 200 µg/mL; in assay [12], greater than 10 µM.
As to `O=C1C[C@H](O)[C@H](O)C2=C[C@H](O)[C@@H](O)C3(Oc4cccc5cccc(c45)O3)[C@]12O`, the MIC in [1], in assay [2], in assay [5], in [8], in assay [9] and in [10] was greater than 250 µg/mL throughout. The IC50 in assay [3] was greater than 10 µM; in assay [4], greater than 10 µM; in assay [6] it was greater than 10 µM; in assay [7] it was greater than 10 µM; in assay [11], greater than 200 µg/mL; in assay [12] it was greater than 10 µM.
Consider `O=C1CCC2(Oc3cccc4cccc(c34)O2)c2c(Cl)ccc(O)c21`, for which the MIC in assay [1], in assay [2], in assay [5], in assay [8], in [9] and in assay [10] was greater than 250 µg/mL throughout. For the same compound, the IC50 in assay [3] was greater than 10 µM; in [4], greater than 10 µM; in assay [6], greater than 10 µM; in assay [7], greater than 10 µM; in [11] it was greater than 200 µg/mL; in assay [12], greater than 10 µM.
For `O=C1C[C@H](O)[C@H](O)[C@@]23O[C@@]12C1(Oc2cccc4cccc(c24)O1)[C@@H]1O[C@@H]1[C@@H]3O`, the MIC in assay [1], in [2], in [5], in assay [8], in assay [9] and in assay [10] was greater than 250 µg/mL throughout. Besides, the IC50 in [3] was greater than 10 µM; in assay [4] it was greater than 10 µM; in assay [6] it was greater than 10 µM; in [7], greater than 10 µM; in [11], greater than 200 µg/mL; in assay [12], greater than 10 µM.
Consider `O[C@@H]1C=C[C@H](O)[C@@]23O[C@@]12C1(Oc2cccc4cccc(c24)O1)[C@@H]1O[C@@H]1[C@@H]3O`, for which the MIC in assay [1], in assay [2], in assay [5], in [8], in [9] and in assay [10] was greater than 250 µg/mL each time. In addition, the IC50 in [3] was greater than 10 µM; in assay [4], greater than 10 µM; in assay [6], greater than 10 µM; in [7], greater than 10 µM; in assay [11], greater than 200 µg/mL; in assay [12], greater than 10 µM.
Consider `O[C@@H]1CC[C@H](O)[C@@]23O[C@@]12C1(Oc2cccc4cccc(c24)O1)[C@@H]1O[C@@H]1[C@@H]3O`, for which the MIC in assay [1], in assay [2], in assay [5], in assay [8], in assay [9] and in assay [10] was greater than 250 µg/mL each time. The IC50 in assay [3] is greater than 10 µM; in [4], greater than 10 µM; in [6], greater than 10 µM; in assay [7] it was greater than 10 µM; in [11] it was greater than 200 µg/mL; in assay [12], greater than 10 µM.
For the compound `O=C1CCC2(Oc3cccc4cccc(c34)O2)c2c(O)ccc(O)c21` [PALMARUMYCIN CP17], the MIC in assay [1], in assay [2], in [5], in [8], in assay [9] and in assay [10] was greater than 250 µg/mL throughout. The half-inhibitory concentration (IC50) is greater than 10 µM in [3]; greater than 10 µM in [4]; greater than 10 µM in [6]; greater than 10 µM in [7]; greater than 200 µg/mL in [11]; greater than 10 µM in [12].

Source of the values: ChEMBL document CHEMBL3352444, “Bioactive spirobisnaphthalenes from the endophytic fungus Berkleasmium sp” (J Nat Prod, 2014).
